# Data as given in ChEMBL document CHEMBL3627637, “Phenylalanine and Phenylglycine Analogues as Arginine Mimetics in Dengue Protease Inhibitors” (J Med Chem, 2015).
# The source made the active and inactive calls. The rule behind the calls is not given here. Non-standard residues stand in square brackets, D forms with d. Residues, ends and D or L forms follow the SMILES beside them. *: point of attachment. Phe(4-guanidino) = N=C(N)Nc1ccc(C[C@H](N)C(=O)O)cc1; Phe(3-CN) = N#Cc1cccc(C[C@H](N)C(=O)O)c1; Phe(4-CN) = N#Cc1ccc(C[C@H](N)C(=O)O)cc1; Phe(4-NH2) = Nc1ccc(C[C@H](N)C(=O)O)cc1; Hydrocinnamoyl = O=C(CCc1ccccc1)*; 3Pal = N[C@@H](Cc1cccnc1)C(=O)O; 4Pal = N[C@@H](Cc1ccncc1)C(=O)O; Phg = N[C@H](C(=O)O)c1ccccc1; Bz = O=C(c1ccccc1)*
# Columns and labels:
# [1] = Permeability of the compound at 200 uM incubated for 5 hrs by PAMPA; type: physicochemical
# Outline: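 PAMPA in PBS: donor wells held 200 μM compound (triplicate) against PBS acceptor, 5 h at room temperature. Donor and acceptor concentrations were quantified by RP-18 HPLC-UV against calibration curves (10–200 μM). Pe and membrane retention were calculated by a literature method. Amiloride, caffeine, famotidine, furosemide and phenytoin served as references.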
# [2] = Inhibition of Dengue virus (serotype 2) NS2B-NS3 protease preincubated with protein for 15 mins followed by Abz-Nle-Lys-Arg-Arg-Ser-3-(NO2)Tyr substrate addition measured by continuous fluorometric analysis; parameters: species or system dengue virus type 2
# Outline: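 DENV2 protease (100 nM) in Tris-HCl pH 9.0/ethylene glycol/Brij 58 buffer, preincubated 15 min with inhibitor, then 50 μM FRET substrate added. Read at ex 320/em 405 nm over 15 min. Done for compounds with ≥70% inhibition, using series of 0–2.5, 0–6 or 0–30 μM, in triplicate, with nonlinear fitting. Ki came from substrate at 50–200 μM via Cheng–Prusoff.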
# dengue virus type 2 [3] = assay: Inhibition of Dengue virus (serotype 2) NS2B-NS3 protease at 50 uM preincubated with protein for 15 mins followed by Abz-Nle-Lys-Arg-Arg-Ser-3-(NO2)Tyr substrate addition measured by continuous fluorometric analysis
# Outline: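 Continuous FRET assay in 50 mM Tris-HCl pH 9.0, 10% ethylene glycol, 0.0016% Brij 58. DENV2 protease (100 nM) was preincubated 15 min with inhibitor (50 μM final), then Abz-Nle-Lys-Arg-Arg-Ser-3-(NO2)Tyr (50 μM final; Km 105 μM) was added. Read at ex 320/em 405 nm as slope over 15 min, relative to an uninhibited control. Triplicate.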
# Trypsin [4] = target: T1, Trypsin (Homo sapiens, UniProt P07477+P07478+P35030); assay: Inhibition of trypsin (unknown origin) at 50 uM preincubated with protein for 15 mins followed by boc-Val-Pro-Arg-AMC substrate addition measured by continuous fluorometric analysis; type: protein assay
# Outline: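 Trypsin (1 nM) was preincubated 15 min with inhibitor (50 μM final) in 50 mM Tris-HCl pH 7.5, 150 mM NaCl, 0.05% Tween 20. boc-Val-Pro-Arg-AMC (50 μM final) was added. Continuous fluorescence at ex 355/em 460 nm; rate compared with an uninhibited control. Triplicate.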
# Prothrombin = Prothrombin (Homo sapiens, UniProt P00734); assay: Inhibition of human thrombin at 25 uM preincubated with protein for 15 mins followed by boc-Val-Pro-Arg-AMC substrate addition measured after 10 mins by continuous fluorometric analysis
# [5] = target: Genome polyprotein (West Nile virus) (UniProt P06935); assay: Inhibition of West Nile virus NS2B-NS3 protease at 50 uM preincubated with protein for 15 mins followed by Abz-Gly-Leu-Lys-Arg-Gly-Gly-3-(NO2)-Tyr substrate addition measured by continuous fluorometric analysis
# Outline: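 WNV NS2B-NS3pro (150 nM) was preincubated 15 min with inhibitor (50 μM final) in 50 mM Tris-HCl pH 9.0, 10% ethylene glycol, 0.0016% Brij 58. Abz-Gly-Leu-Lys-Arg-Gly-Gly-3-(NO2)-Tyr (50 μM; Km 212 μM) started the reaction. Continuous read at ex 320/em 405 nm for 15 min against an uninhibited control. Triplicate.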
# Trypsin [6] = target: T1, Trypsin; assay: Inhibition of trypsin (unknown origin) preincubated with protein for 15 mins followed by boc-Val-Pro-Arg-AMC substrate addition measured by continuous fluorometric analysis; type: protein assay
# [7] = Cytotoxicity against human HuH7 cells at 50 uM incubated for 48 hrs measured by Cell-Titer Glo Luminescent viability Assay; type: cell-based; details: huh-7, 48 h
# [8] = Half life in Sprague-Dawley rat liver microsomes at 100 uM incubated for 30 mins by HPLC analysis; type: ADME
# Outline: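 Pooled male Sprague-Dawley rat liver microsomes (0.2 mg/mL protein) with NADPH (5 mM) in DPBS, preincubated 15 min at 37 °C. Compound (100 μM) was then incubated 30 min at 37 °C. Aliquots at 0, 2, 5, 10, 20 and 30 min were quenched with acetonitrile, iced, and centrifuged. Parent remaining was measured by RP-HPLC-UV peak area versus reference. Testosterone served as activity control.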
# dengue virus type 2 [9] = assay: Antiviral activity against wild type Dengue virus (serotype 2) infected in human Huh-7 cells assessed as inhibition of viral replication at 50 uM incubated for 48 hrs measured by Cell-Titer Glo Luminescent viability assay; type: functional; details: Huh-7, 48 h
# Genome polyprotein = Genome polyprotein (West Nile virus, UniProt P06935); assay: Inhibition of West Nile virus NS2B-NS3 protease preincubated with protein for 15 mins followed by Abz-Gly-Leu-Lys-Arg-Gly-Gly-3-(NO2)-Tyr substrate addition measured by continuous fluorometric analysis
# Outline: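 WNV protease (150 nM), 15-min preincubation with inhibitor in pH 9.0 Tris buffer, then 50 μM FRET substrate. Read at ex 320/em 405 nm. Done for compounds with ≥90% single-point inhibition, using graded inhibitor concentrations in triplicate, with the curve fitted.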
# Chain of Genome polyprotein (West Nile virus) (P06935 whole entry): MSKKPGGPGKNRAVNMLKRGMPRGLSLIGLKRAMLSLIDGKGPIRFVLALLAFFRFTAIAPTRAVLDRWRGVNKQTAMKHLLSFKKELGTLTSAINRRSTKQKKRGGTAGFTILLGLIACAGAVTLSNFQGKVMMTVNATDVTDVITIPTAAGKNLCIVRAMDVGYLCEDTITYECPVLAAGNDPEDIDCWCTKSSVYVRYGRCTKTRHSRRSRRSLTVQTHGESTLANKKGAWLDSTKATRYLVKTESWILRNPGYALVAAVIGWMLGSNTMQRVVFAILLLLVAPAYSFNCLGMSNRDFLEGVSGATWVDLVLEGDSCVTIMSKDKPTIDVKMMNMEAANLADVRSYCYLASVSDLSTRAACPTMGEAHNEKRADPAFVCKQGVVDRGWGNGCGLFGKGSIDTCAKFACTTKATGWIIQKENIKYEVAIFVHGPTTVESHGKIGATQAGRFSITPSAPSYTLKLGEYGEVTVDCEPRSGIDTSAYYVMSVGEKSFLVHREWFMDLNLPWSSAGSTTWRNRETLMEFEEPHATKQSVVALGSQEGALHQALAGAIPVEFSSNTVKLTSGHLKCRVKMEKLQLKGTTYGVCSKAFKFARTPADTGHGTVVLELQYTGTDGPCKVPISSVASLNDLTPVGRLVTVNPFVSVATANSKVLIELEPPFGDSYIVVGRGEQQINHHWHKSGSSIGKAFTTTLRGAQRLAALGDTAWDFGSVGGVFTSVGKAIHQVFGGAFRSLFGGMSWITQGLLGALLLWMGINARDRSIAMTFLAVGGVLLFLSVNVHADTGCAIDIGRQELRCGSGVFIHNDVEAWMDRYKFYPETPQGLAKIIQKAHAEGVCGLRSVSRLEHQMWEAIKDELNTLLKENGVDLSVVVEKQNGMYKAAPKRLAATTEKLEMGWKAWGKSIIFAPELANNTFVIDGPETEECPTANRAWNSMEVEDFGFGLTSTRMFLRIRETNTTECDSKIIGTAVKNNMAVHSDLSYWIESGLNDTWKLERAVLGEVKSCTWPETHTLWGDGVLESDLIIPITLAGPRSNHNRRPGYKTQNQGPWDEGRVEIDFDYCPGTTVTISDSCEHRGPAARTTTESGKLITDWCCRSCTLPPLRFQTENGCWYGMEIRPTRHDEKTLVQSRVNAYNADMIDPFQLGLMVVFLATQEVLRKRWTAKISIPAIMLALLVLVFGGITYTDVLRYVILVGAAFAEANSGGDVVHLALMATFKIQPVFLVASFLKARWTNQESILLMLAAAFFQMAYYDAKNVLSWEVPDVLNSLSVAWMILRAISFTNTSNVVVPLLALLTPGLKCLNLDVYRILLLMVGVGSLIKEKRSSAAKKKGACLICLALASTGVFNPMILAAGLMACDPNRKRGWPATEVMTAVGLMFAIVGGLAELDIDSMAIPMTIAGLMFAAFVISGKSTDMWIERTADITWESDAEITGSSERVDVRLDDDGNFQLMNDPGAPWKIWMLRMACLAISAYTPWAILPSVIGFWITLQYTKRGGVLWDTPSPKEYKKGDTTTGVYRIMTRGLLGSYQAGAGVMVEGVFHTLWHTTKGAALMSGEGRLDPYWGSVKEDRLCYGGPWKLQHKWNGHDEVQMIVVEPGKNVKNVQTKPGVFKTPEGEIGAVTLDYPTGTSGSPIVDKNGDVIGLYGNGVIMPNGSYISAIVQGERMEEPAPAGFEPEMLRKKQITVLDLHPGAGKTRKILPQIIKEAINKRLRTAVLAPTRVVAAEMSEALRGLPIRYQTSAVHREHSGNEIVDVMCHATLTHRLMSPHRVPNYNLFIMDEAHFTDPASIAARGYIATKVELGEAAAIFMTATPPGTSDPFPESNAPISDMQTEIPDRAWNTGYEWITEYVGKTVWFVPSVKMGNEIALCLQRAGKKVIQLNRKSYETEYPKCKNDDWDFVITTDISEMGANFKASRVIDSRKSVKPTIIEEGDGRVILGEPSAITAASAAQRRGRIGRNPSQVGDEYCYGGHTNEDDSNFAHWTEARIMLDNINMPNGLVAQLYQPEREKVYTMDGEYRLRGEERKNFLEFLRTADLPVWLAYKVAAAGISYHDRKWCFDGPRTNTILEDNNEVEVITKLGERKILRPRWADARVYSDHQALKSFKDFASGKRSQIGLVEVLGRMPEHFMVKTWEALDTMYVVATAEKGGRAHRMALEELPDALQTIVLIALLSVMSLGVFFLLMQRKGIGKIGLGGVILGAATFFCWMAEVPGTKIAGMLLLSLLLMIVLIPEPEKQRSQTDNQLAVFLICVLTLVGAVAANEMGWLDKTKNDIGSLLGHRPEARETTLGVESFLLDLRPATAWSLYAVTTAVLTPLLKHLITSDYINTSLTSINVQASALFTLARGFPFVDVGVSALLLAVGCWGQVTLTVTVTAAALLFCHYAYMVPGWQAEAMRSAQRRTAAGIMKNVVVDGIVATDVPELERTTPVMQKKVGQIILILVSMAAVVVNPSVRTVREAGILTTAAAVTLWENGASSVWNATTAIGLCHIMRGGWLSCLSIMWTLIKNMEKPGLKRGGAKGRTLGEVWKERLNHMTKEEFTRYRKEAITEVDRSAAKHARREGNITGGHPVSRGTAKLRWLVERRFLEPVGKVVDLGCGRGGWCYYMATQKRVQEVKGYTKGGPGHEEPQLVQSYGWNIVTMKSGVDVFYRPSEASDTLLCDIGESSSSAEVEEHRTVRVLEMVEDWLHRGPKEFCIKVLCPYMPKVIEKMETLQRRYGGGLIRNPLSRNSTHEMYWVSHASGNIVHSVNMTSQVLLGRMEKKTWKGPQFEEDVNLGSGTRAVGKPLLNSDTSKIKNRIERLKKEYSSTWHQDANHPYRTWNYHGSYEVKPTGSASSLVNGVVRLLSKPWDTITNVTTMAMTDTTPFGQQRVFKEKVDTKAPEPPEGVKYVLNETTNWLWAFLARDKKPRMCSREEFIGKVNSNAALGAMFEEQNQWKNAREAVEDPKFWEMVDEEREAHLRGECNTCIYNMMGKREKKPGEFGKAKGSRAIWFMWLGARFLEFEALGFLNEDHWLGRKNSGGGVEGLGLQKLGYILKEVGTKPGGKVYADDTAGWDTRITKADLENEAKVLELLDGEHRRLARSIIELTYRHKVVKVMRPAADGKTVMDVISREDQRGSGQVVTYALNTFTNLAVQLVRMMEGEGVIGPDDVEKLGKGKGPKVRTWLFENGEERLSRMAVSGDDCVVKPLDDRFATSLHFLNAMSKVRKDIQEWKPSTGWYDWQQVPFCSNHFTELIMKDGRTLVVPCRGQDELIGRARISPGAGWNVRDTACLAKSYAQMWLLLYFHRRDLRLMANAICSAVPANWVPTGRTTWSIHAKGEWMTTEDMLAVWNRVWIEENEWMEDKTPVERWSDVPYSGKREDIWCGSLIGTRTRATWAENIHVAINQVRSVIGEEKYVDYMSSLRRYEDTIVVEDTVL
# Chain of Genome polyprotein (P06935 1371-1501 limits assumed): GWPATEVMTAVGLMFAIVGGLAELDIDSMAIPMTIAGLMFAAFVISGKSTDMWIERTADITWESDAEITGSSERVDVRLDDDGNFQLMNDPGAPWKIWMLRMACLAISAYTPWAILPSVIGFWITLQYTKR
# Chain of Genome polyprotein (P06935 1502-2120 limits assumed): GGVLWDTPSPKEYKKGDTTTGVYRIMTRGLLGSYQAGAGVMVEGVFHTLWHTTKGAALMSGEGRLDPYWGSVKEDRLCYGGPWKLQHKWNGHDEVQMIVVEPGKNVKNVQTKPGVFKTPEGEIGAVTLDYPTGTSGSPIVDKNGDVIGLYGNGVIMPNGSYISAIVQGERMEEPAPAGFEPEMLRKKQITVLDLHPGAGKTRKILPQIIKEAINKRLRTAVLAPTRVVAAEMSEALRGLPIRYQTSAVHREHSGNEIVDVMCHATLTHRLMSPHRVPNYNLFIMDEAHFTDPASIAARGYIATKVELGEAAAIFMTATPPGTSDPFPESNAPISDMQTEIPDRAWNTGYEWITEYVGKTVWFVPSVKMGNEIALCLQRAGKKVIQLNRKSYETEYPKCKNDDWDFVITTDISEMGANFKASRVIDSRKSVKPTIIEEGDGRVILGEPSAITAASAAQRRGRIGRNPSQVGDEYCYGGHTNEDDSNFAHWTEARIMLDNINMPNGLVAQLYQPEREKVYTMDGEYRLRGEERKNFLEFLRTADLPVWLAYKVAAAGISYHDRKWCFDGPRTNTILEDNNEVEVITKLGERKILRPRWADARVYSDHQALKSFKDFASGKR
Structure (SMILES),permeability [1],IC50 [2] [nM],inhibition (dengue virus type 2 [3]) [%],inhibition (Trypsin [4]) [%],inhibition (Prothrombin),inhibition [5] [%],IC50 (Trypsin [6]) [nM],Activity [7],half-life at 100 µM [8] [min],inhibition at 50 µM (dengue virus type 2 [9]) [%],Ki [2] [nM],IC50 (Genome polyprotein) [nM]
N=C(N)c1cccc(C[C@H](NC(=O)c2ccccc2)C(=O)N[C@@H](CCCCN)C(=O)N[C@H](C(N)=O)c2ccccc2)c1,impermeable,3070,94,37,71.1%,39.5,–,–,–,–,–,–
N=C(N)Nc1ccc(C[C@H](NC(=O)c2ccc(C(F)(F)F)cc2)C(=O)N[C@@H](CCCCN)C(=O)N[C@H](C(N)=O)c2ccccc2)cc1,impermeable,690,100,12.8,inactive,42.2,–,–,–,–,–,–
N=C(N)Nc1cccc([C@H](NC(=O)c2ccccc2)C(=O)N[C@@H](CCCCN)C(=O)N[C@H](C(N)=O)c2ccccc2)c1,impermeable,3090,98.8,90.8,41.7%,89.4,7100,–,–,–,–,–
NCCCC[C@H](NC(=O)[C@H](Cc1cccc(CN)c1)NC(=O)c1ccccc1)C(=O)N[C@H](C(N)=O)c1ccccc1,impermeable,11800,82.4,11.2,5.6%,68.6,–,–,–,–,–,–
N=C(N)c1cccc(C[C@H](NC(=O)c2ccc(C(F)(F)F)cc2)C(=O)N[C@@H](CCCCN)C(=O)N[C@H](C(N)=O)c2ccccc2)c1,impermeable,5810,95.8,27.1,66.6%,76.1,–,–,–,–,–,–
N#Cc1ccc(C[C@H](NC(=O)c2ccccc2)C(=O)N[C@@H](CCCCN)C(=O)N[C@H](C(N)=O)c2ccccc2)cc1 (Bz-[Phe(4-CN)]-Lys-[Phg]-NH2),–,–,22,0.7,7.5%,4.7,–,–,–,–,–,–
N=C(N)NCCC[C@H](NC(=O)c1ccc(C(F)(F)F)cc1)C(=O)N[C@@H](CCCCN)C(=O)N[C@H](C(N)=O)c1ccccc1,–,1020,98.7,11.5,7.7%,85.3,–,–,–,–,–,–
NCCCC[C@H](NC(=O)[C@H](Cc1cccc(N)c1)NC(=O)c1ccccc1)C(=O)N[C@H](C(N)=O)c1ccccc1,–,–,28.9,4.7,inactive,23.7,–,–,–,–,–,–
N=C(N)Nc1ccc(C[C@H](NC(=O)CCc2ccccc2)C(=O)N[C@@H](CCCCN)C(=O)N[C@H](C(N)=O)c2ccccc2)cc1 (Hydrocinnamoyl-[Phe(4-guanidino)]-Lys-[Phg]-NH2),impermeable,890,101,23.6,6.4%,44.3,–,Non-toxic,18,8.8,–,–
N=C(N)NCCC[C@H](NC(=O)c1ccccc1)C(=O)N[C@@H](CCCCN)C(=O)N[C@H](C(N)=O)c1ccccc1 (Bz-Arg-Lys-[Phg]-NH2),–,–,–,0.5,–,–,–,Non-toxic,–,40.3,–,–
NCCCC[C@H](NC(=O)[C@H](Cc1ccncc1)NC(=O)c1ccccc1)C(=O)N[C@H](C(N)=O)c1ccccc1 (Bz-[4Pal]-Lys-[Phg]-NH2),–,–,12,0,3.8%,0,–,–,–,–,–,–
N#Cc1cccc(C[C@H](NC(=O)c2ccccc2)C(=O)N[C@@H](CCCCN)C(=O)N[C@H](C(N)=O)c2ccccc2)c1 (Bz-[Phe(3-CN)]-Lys-[Phg]-NH2),–,–,29.6,0,4%,15.6,–,–,–,–,–,–
N=C(N)c1ccc(C[C@H](NC(=O)c2ccccc2)C(=O)N[C@@H](CCCCN)C(=O)N[C@H](C(N)=O)c2ccccc2)cc1,impermeable,440,100,17.4,18%,59.1,–,Non-toxic,–,32.4,232,–
N=C(N)c1ccc(C[C@H](NC(=O)c2ccc(C(F)(F)F)cc2)C(=O)N[C@@H](CCCCN)C(=O)N[C@H](C(N)=O)c2ccccc2)cc1,impermeable,210,99.8,43.4,50.3%,69.9,–,Non-toxic,–,38.2,139,–
CC(=O)Nc1ccc(C[C@H](NC(=O)c2ccccc2)C(=O)N[C@@H](CCCCN)C(=O)N[C@H](C(N)=O)c2ccccc2)cc1 (Bz-[Phe(4-NH2)](Ac)-Lys-[Phg]-NH2),impermeable,–,34.8,0,7.4%,93.7,–,–,–,–,–,3850
CC(=N)Nc1ccc(C[C@H](NC(=O)c2ccccc2)C(=O)N[C@@H](CCCCN)C(=O)N[C@H](C(N)=O)c2ccccc2)cc1,impermeable,12700,76.6,0,7.7%,34.2,–,–,–,–,–,–
C[C@]12CC[C@H]3[C@@H](CCC4=CC(=O)CC[C@@]43C)[C@@H]1CC[C@@H]2O [TESTOSTERONE],–,–,–,–,–,–,–,–,63,–,–,–
NCCCC[C@H](NC(=O)[C@H](Cc1cccnc1)NC(=O)c1ccccc1)C(=O)N[C@H](C(N)=O)c1ccccc1 (Bz-[3Pal]-Lys-[Phg]-NH2),–,–,17.5,3.4,1.8%,23.8,–,–,–,–,–,–
N=C(N)c1ccc([C@H](NC(=O)c2ccccc2)C(=O)N[C@@H](CCCCN)C(=O)N[C@H](C(N)=O)c2ccccc2)cc1,–,–,24.8,19.2,5.5%,59.5,–,–,–,–,–,–
N=C(N)Nc1ccc(C[C@H](NC(=O)c2ccccc2)C(=O)N[C@@H](CCCCN)C(=O)N[C@H](C(N)=O)c2ccccc2)cc1 (Bz-[Phe(4-guanidino)]-Lys-[Phg]-NH2),impermeable,580,99.9,16.2,7.6%,64.7,–,–,–,–,–,–
N=C(N)c1ccc(C[C@H](NC(=O)CCc2ccccc2)C(=O)N[C@@H](CCCCN)C(=O)N[C@H](C(N)=O)c2ccccc2)cc1,impermeable,260,101,4.4,24.7%,67.7,–,Non-toxic,22,58.8,160,–
NCCCC[C@H](NC(=O)[C@H](Cc1ccc(N)cc1)NC(=O)c1ccccc1)C(=O)N[C@H](C(N)=O)c1ccccc1 (Bz-[Phe(4-NH2)]-Lys-[Phg]-NH2),–,–,21.1,0,2.3%,23.8,–,–,–,–,–,–
N=C(N)NCCC[C@H](NC(=O)CCc1ccccc1)C(=O)N[C@@H](CCCCN)C(=O)N[C@H](C(N)=O)c1ccccc1 (Hydrocinnamoyl-Arg-Lys-[Phg]-NH2),–,2700,95.9,2.3,2.5%,45.3,–,–,–,–,–,–
